Shown are actives, neighbours in structure and some others; about 3.5% of the full set was active somewhere.
FLuc inhib CS = Photinus pyralis luciferase inhibition counter-screen. ATPLite firefly luciferase biochemical luminescence, 10 min. P08659. AID 1006. inhibition, % at 10 µM. 1.5% of 200,000 active;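 active = inhibition above about 50% when tested at 10 µM, limit read from the data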
Target sequence (P08659 whole entry, looked up): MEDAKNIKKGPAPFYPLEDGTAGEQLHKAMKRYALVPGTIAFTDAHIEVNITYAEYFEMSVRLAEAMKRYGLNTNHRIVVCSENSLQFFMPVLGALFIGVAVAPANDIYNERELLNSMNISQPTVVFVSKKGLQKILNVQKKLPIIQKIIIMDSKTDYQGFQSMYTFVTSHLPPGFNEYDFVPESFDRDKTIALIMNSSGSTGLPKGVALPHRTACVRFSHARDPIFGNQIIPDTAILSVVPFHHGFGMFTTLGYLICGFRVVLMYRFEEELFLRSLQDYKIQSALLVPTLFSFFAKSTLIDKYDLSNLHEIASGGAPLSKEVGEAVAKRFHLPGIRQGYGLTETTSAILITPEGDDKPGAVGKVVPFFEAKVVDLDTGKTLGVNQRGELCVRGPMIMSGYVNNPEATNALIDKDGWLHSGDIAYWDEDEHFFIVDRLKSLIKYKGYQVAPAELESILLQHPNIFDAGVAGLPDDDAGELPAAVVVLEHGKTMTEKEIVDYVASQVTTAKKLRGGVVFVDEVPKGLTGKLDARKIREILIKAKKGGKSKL
FLuc stim CS = affects firefly luciferase, flagging false hits in luciferase stimulation screens. activation factor at 10 µM. ATPlite luciferase biochemical, luminescence, 10 min; 0 = ATP-free wells, 1 = DMSO control. AID 1027. 200,000 tested, under 10 active;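 active = luciferase activation factor, scaled between plate controls, of at least 2 with compound at 10 µM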
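Assay system: Luciferase/luciferin detection reagent, cell-free biochemical luciferase assay / Also added: ATP substrate / Schedule: 10 min at ambient temperature / Measured by: luminescence measurement of luciferase light output / Benchmarks: low control with PBS replacing ATP, high control enzyme plus ATP without compound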
STAT1 activator = increases IFN-gamma driven STAT1 reporter signal | AID 932 | 2.6% of 200,000 active | NIH 3T3 STAT1-luciferase reporter, luminescence; 100% = IFN-gamma alone, no compound | activation (% of control), % at 5.5 µM;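 active = activation above the screen-wide mean activation plus 3 SD, cut at about 130% in these data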;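 note: raw ratio to IFN-gamma control signal so 100% means no change and 0% no light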
Pf gamet viab = inhibitors of late stage P. falciparum gametocyte viability | AID 743093 | 0.065% of 150,000 active | inhibition, % at 10.9 µM | P. falciparum stage V gametocytes, ATP luminescence, 24 h;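 active = inhibition above the mean plus 3 SD of compounds within the control limits, set per campaign, cut at about 38% in these data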;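 note: 0% = DMSO wells and 100% = medium only without gametocytes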
NF-kB expr up = compounds increasing NF-kB expression in human neuronal cells; NF-kB reporter expression; hits give high values; fold change at 12.5 µM; 1.6% of 190,000 active; AID 1239; in the data active = fold change above about 3.3
APP 5'UTR act = APP 5'UTR luciferase reporter activation. SH-SY5Y APP 5'UTR luciferase reporter, luminescence; zero percent = DMSO vehicle wells. activation, % at 2 µM. 1% of 190,000 active;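 active = activation above a set limit, based on mean plus 3 SD of controls, cut at about 140% in these data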
Active calls of the source: *; x = not tested or not shown.

SMILES	FLuc inhib CS	FLuc stim CS	STAT1 activator	Pf gamet viab	NF-kB expr up	APP 5'UTR act
O=C(Oc1c(CN2CCOCC2)cc(Cl)c2cccnc12)c1ccccc1Cl	-4	1	99	-13	1.7	-53
O=C(CSc1nnc(-c2cccs2)o1)N1CCCCC1	14	0.9	125	x	2.3	76
CSc1ccc(/C=C/c2ccc3cccc(O)c3n2)cc1	46	0.5	106	1	6.2*	173*
O=C1CCCC(=O)C1CS(=O)(=O)c1ccccc1	-8	1.1	108	39*	0.91	7
CC(C)c1cc(C(=O)NCCc2ccccc2)no1	2	1	133*	13	2.2	75
COc1ccc(S(=O)(=O)Nc2c(C)n(C)n(-c3ccccc3)c2=O)cc1C(=O)O	x	x	x	6	x	x
Cn1c(NC(=O)/C=C/c2ccccc2)cc(=O)n(C)c1=O	20	0.8	139*	23	1.9	47
CCOc1nc(-c2ccc(OC)cc2)ccc1-c1noc(-c2ccncc2)n1	-2	1	x	x	x	x
Clc1ccccc1-c1nc(-c2ccccc2)n[nH]1	27	0.7	132*	21	4*	109
COCCCNC(=O)c1sc2ncnc(N3CCc4ccccc4C3)c2c1C	0	1	88	x	0.99	5
CCOc1ccc(C(=O)N/N=C/c2ccccc2[N+](=O)[O-])cc1	89*	0.1	134*	-3	2	140*
Cc1cc(NC(=S)NC(=O)C2CC2)ccc1Br	0	1	139*	-18	2.2	48
Clc1ccccc1CSc1nc2ccncc2[nH]1	90*	0.1	106	x	2.6	93
C=CCN1C(=O)C(O)(CC(=O)c2ccco2)c2cc(Br)ccc21 (centres undefined)	-6	1.1	106	x	2.5	10
CCOCC(=O)Nc1cc(C(=O)NCCc2ccccc2)ccc1Cl	0	1	130*	9	1.7	65
Fc1ccc(-c2nnc(CSc3nnc4ccccn34)o2)cc1	-2	1	124	-1	2	10
O=C(O)COc1ccccc1/C=N/NC(=O)C(O)c1ccccc1 (centres undefined)	x	x	x	14	x	x
CCOc1ccc(C(=O)N/N=C/c2cccc3cccnc23)cc1	43	0.6	113	21	1.4	14
C=CCOc1ccc2c(OC)c3ccoc3nc2c1OC	54*	0.5	113	x	1.8	32
COc1cccc(C(=O)/C=C/Nc2cccc(O)c2)c1	96*	0	87	x	12*	148*
Cc1cc(Nc2c(C)n(C)n(-c3ccccc3)c2=O)c2ccccc2n1	-8	1.1	102	-4	1.3	0
COC(=O)c1cc(N=Nc2c(C)[nH]c3ccccc23)cc(C(=O)OC)c1	x	x	x	-1	x	x
Cc1ccc(NC(=O)CCNCc2ccco2)cc1S(=O)(=O)N(C)C	79*	0.2	95	x	1	29
NS(=O)(=O)c1ccc(NC(=O)COC(=O)c2ccc(Cl)cc2[N+](=O)[O-])cc1	x	x	x	-8	x	x
COc1ccc(CNc2ccc(C)c(C)c2)cc1	-2	1	130*	6	1.8	25
SMILES	FLuc inhib CS	FLuc stim CS	STAT1 activator	Pf gamet viab	NF-kB expr up	APP 5'UTR act
CC(C)(C)c1ccc(/C=C/C(=O)N2CCc3ccccc3C2)cc1	1	1	103	-2	1.1	0
c1c2c(cc3sc(N4CCOCC4)nc13)OCO2	56*	0.4	118	x	3.2	92
CC(C)(C)c1ccc(C(=O)Nc2cccc([N+](=O)[O-])c2)cc1	72*	0.3	135*	-18	7.6*	137*
C=CCC1(CC=C)CCCN1C(=O)Cn1nnnc1CN(C)C(C)C	x	x	x	0	x	x
O=C(CCCc1cccs1)Nc1ccc2c(c1)OCO2	16	0.8	134*	15	4.2*	162*
Cc1ccc(/C=N/NC(=O)c2c[nH]c3ccccc23)s1	26	0.7	146*	x	3.1	78
CCCCCOc1ccc(CN2CCOCC2)cc1Cl	22	0.8	116	-18	1.9	144*
Cc1csc(NC(=O)/C=C/c2ccco2)n1	49	0.5	147*	x	2.8	88
Cc1nnc(SCc2ccc(CSc3nnc(C)c(=O)[nH]3)cc2)[nH]c1=O	-2	1	103	11	1.2	-12
O=C(c1cc([N+](=O)[O-])cc([N+](=O)[O-])c1)N(Cc1nnc(-c2ccccc2Cl)o1)C1CC1	-5	1	83	-14	0.89	5
Cc1ccccc1NC(=O)N1CCCC(c2nc(-c3ccc(C(C)C)cc3)no2)C1 (centres undefined)	-4	1	135*	x	0.89	112
COc1cc(C(=O)Oc2c(CN3CCOCC3)cc(Cl)c3cccnc23)cc(OC)c1OC	-6	1.1	105	x	3.8*	-39
COc1ccc(-c2cc(=O)c3cc(C)ccc3[nH]2)cc1	82*	0.2	150*	-4	6.5*	99
Cc1ccc2nc(SC(C)C(=O)N3CCOCC3)[nH]c2c1 (centres undefined)	1	1	146*	22	2.2	56
O=C(/C=C/c1cccs1)Nc1cccc(NC(=O)/C=C/c2cccs2)n1	60*	0.4	121	26	0.71	45
CCOc1cc(-c2noc(-c3cccnc3)n2)ccc1OC	-3	1	104	x	0.85	4
Nc1c(Cl)ncnc1NCCc1ccc(O)cc1	x	x	x	-13	x	x
CCOC(=O)c1cc(-c2ccccc2)n(CC(=O)O)c1C	-2	1	104	3	1.1	18
O=c1cc(-c2ccccc2F)oc2ccccc12	41	0.6	135*	x	2.3	64
COc1ccc2c(CC(=O)Nc3nc(C)cs3)coc2c1	14	0.9	105	-14	1.5	51
CCCCCCn1c(NCC)nc2c1c(=O)n(C)c(=O)n2C	0	1	64	x	0.97	-2
Nc1[nH]n(-c2ccccc2)c(=O)c1N=Nc1ccc2c(c1)OCCO2	76*	0.2	120	0	1.2	167*
NS(=O)(=O)OCc1ccc(C(F)(F)F)cc1	x	x	x	-29	x	x
O=C1C2C3C=CC(CC3)C2C(=O)N1/N=C/c1c[nH]c2ccccc12 (centres undefined)	52*	0.5	137*	6	1.8	33
CC(=C/c1ccccc1)/C=N/NC(=O)c1cnccn1	74*	0.3	114	x	1.9	65
SMILES	FLuc inhib CS	FLuc stim CS	STAT1 activator	Pf gamet viab	NF-kB expr up	APP 5'UTR act
Cc1csc(Nc2ccc(C(=O)O)cc2)n1	x	x	x	10	x	x
O=C(CSc1nnc(-c2ccc(O)cc2)n1Cc1ccco1)N1CCc2ccccc2C1	-6	1.1	102	8	0.81	6
Cc1ccc2sc(-c3ccc(NC(=O)/C=C\C(=O)O)cc3)nc2c1	84*	0.2	59	x	5.4*	197*
O=C(NN1CCCCCC1)c1ccccc1F	x	x	x	-18	x	x
COC(=O)c1cccc(NC(=O)c2cccc(OC)c2)c1	34	0.7	131*	x	1.7	83
COc1cccc(/C=N\NC(=O)Cn2nnc3ccccc32)c1O	8	0.9	105	-11	3.3*	0
CCC(=O)Nc1ccc(NC(=O)c2cccc(OC)c2)nc1	32	0.7	129*	x	1.9	44
